ChEMBL document CHEMBL2040721, “Potent direct inhibitors of factor Xa based on the tetrahydroisoquinoline scaffold” (Eur J Med Chem, 2012)

Experiments:
Plasma [1] = assay: Anticoagulant activity in human plasma assessed as concentration required to double the prothrombin time incubated for 30 s prior to thromboplastin addition by fibrometry
Coagulation factor X = Coagulation factor X (Homo sapiens, UniProt P00742); assay: Inhibition of human factor 10a using chromogenic spectrozyme F10a as substrate after 10 mins by spectrophotometry
Outline: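 Human plasma FXa pre-incubated 10 min at 37 °C with inhibitor (twelve concentrations, 0.015–500 μM in well) in pH 7.4 buffer, then Spectrozyme FXa added. Initial rate of A405 rise gives residual activity relative to no-inhibitor control. Duplicate or triplicate; logistic fit gives IC50, efficacy and Hill slope. Organic solvent held constant, <2.5% v/v.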

Plasma [2] = assay: Anticoagulant activity in human plasma assessed as concentration required to double the activated […] time incubated for 4 mins prior to CaCl2-challenge by fibrometry; type: functional
Prothrombin = Prothrombin (Homo sapiens, UniProt P00734); assay: Inhibition of human factor 2a using chromogenic spectrozyme TH as substrate after 10 mins by spectrophotometry
Homo sapiens [3] = organism: Homo sapiens; assay: Selectivity index ratio of IC50 for factor 12a to IC50 for human factor 10a
Chymotrypsinogen A = Chymotrypsinogen A (Bos taurus, UniProt P00766); assay: Inhibition of bovine alpha-chymotrypsin using chromogenic spectrozyme CTY as substrate after 10 mins by spectrophotometry
Homo sapiens [4] = organism: Homo sapiens; assay: Selectivity index ratio of IC50 for human factor 7a to IC50 for human factor 10a
Coagulation factor XI = Coagulation factor XI (Homo sapiens, UniProt P03951); assay: Inhibition of human factor 11a using chromogenic S2366 as substrate after 10 mins by spectrophotometry
Coagulation factor IX = Coagulation factor IX (Homo sapiens, UniProt P00740); assay: Inhibition of human factor 9a using chromogenic spectrozyme 9a as substrate after 10 mins by spectrophotometry
Homo sapiens [5] = organism: Homo sapiens; assay: Selectivity index ratio of IC50 for human factor 2a to IC50 for human factor 10a
Homo sapiens [6] = organism: Homo sapiens; assay: Selectivity index ratio of IC50 for human factor 9a to IC50 for human factor 10a
[7] = Selectivity index ratio of IC50 for bovine trypsin to IC50 for human factor10a
Coagulation factor VII = target: T1, Coagulation factor VII (Homo sapiens, UniProt P08709); assay: Inhibition of human factor 7a using chromogenic spectrozyme 7a as substrate after 10 mins by spectrophotometry
T1 sequence (P08709 whole entry): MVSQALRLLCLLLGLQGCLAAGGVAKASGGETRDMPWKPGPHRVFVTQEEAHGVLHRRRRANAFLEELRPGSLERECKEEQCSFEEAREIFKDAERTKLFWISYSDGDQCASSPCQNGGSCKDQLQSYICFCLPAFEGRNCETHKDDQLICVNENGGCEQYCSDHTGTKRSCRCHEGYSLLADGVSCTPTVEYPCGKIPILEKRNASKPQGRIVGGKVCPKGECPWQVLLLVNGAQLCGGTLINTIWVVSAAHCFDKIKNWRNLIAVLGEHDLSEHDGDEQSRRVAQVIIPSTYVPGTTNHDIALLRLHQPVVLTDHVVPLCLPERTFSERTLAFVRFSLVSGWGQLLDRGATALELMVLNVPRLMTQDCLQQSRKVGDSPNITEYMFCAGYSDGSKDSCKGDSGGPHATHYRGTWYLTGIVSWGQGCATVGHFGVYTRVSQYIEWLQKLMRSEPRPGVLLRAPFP

[8] = Inhibition of bovine trypsin using chromogenic S2222 as substrate after 10 mins by spectrophotometry; parameters: species or system Bos taurus
[9] = Selectivity index ratio of IC50 for bovine alpha-chymotrypsin to IC50 for human factor10a
Coagulation factor XII = target: T2, Coagulation factor XII (Homo sapiens, UniProt P00748); assay: Inhibition of factor 12a using chromogenic spectrozyme 12a as substrate after 10 mins by spectrophotometry
T2 sequence (P00748 whole entry): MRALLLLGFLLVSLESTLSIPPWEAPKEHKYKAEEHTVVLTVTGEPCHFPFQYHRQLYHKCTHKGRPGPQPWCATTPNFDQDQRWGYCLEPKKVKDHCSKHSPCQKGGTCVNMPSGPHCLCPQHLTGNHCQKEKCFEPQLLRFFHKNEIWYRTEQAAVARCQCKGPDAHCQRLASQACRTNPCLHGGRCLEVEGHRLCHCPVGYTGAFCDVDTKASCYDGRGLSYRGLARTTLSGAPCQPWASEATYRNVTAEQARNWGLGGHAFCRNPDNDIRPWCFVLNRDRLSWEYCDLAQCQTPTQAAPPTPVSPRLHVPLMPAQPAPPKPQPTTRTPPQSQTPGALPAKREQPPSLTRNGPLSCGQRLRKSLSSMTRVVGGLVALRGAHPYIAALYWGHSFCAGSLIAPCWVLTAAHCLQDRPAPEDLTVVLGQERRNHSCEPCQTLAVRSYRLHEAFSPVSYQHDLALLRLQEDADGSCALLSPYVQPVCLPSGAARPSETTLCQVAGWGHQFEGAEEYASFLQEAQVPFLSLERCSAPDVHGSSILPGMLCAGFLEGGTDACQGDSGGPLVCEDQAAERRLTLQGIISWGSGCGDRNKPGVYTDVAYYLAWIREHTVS

Homo sapiens [10] = organism: Homo sapiens; assay: Selectivity index ratio of IC50 for human factor 11a to IC50 for human factor 10a

Chain of Coagulation factor X (P00742 41-179 limits assumed): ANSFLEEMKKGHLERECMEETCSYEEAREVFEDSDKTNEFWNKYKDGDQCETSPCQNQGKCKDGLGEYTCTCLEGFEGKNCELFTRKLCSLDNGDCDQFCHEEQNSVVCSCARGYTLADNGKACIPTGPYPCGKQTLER
Chain of Coagulation factor X (P00742 235-488 limits assumed): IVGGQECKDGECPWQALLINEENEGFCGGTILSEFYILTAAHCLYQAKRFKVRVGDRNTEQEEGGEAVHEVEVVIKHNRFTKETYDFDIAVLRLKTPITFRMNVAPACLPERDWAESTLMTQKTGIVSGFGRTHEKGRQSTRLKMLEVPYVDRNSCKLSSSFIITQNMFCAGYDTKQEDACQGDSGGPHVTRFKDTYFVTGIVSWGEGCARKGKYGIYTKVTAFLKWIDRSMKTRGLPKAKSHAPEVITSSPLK
Chain of Coagulation factor IX (P00740 47-191 limits assumed): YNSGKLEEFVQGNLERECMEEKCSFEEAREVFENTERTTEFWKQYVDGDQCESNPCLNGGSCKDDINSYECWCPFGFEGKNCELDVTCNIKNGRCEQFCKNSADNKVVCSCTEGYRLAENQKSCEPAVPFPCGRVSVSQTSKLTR
Chain of Coagulation factor IX (P00740 227-461 limits assumed): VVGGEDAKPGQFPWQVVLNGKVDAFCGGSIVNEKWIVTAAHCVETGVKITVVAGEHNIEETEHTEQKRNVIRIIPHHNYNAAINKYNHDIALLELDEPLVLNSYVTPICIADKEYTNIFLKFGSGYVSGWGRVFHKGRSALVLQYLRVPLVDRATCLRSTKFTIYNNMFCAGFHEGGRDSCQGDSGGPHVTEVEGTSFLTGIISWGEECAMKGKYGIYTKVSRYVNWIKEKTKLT
Chain of Coagulation factor XI (P03951 19-387 limits assumed): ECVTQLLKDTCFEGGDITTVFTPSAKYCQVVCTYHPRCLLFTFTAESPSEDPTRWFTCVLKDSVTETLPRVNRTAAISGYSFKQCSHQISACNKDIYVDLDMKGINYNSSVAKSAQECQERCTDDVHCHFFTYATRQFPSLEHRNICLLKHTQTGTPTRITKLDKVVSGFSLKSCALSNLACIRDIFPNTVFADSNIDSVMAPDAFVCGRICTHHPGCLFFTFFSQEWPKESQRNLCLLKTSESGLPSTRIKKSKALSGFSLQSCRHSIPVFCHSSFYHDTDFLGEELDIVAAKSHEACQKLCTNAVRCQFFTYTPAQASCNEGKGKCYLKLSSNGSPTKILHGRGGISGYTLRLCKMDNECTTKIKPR
Chain of Coagulation factor XI (P03951 388-625 limits assumed): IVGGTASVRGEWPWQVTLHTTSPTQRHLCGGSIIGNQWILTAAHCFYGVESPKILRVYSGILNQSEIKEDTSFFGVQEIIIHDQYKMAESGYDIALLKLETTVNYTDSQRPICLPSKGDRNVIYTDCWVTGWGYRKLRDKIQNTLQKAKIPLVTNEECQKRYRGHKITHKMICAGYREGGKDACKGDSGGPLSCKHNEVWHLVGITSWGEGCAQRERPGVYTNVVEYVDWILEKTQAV

Row | Structure (SMILES) | IC50 (Coagulation factor X) | further results
1 | COc1ccc(CC(=O)N2Cc3ccccc3C[C@H]2C(=O)N(C)c2ccc(N3CCCCC3=O)cc2)cc1 | 34 µM | –
2 | O=C(Nc1ccc(N2CCCCC2)cc1)[C@@H]1Cc2ccccc2CN1C(=O)OCc1ccccc1 | > 500 µM | –
3 | CCN(C(=O)[C@@H]1Cc2ccccc2CN1C(=O)OCc1ccccc1)c1ccc(N2CCCCC2=O)cc1 | 20 µM | –
4 | CN(C(=O)[C@@H]1Cc2ccccc2CN1C(=O)OC(C)(C)C)c1ccc(N2CCCCC2=O)cc1 | 221 µM | –
5 | CC(C)N(C(=O)[C@@H]1Cc2ccccc2CN1C(=O)OCc1ccccc1)c1ccc(N2CCCCC2=O)cc1 | 19 µM | –
6 | CN(C(=O)[C@@H]1Cc2ccccc2CN1C(=O)CCc1ncc(-c2ccc(Cl)cc2)o1)c1ccc(N2CCCCC2=O)cc1 | 103 µM | –
7 | O=C(Nc1ccc(N2CCN(C(=O)c3cccs3)CC2)cc1)[C@@H]1Cc2ccccc2CN1C(=O)OCc1ccccc1 | > 500 µM | –
8 | CN(C(=O)[C@H]1CCCN(C(=O)Cc2ccc(Cl)cc2)C1)c1ccc(N2CCCCC2=O)cc1 | 371 µM | –
9 | COc1ccc(CC(=O)N2Cc3ccccc3C[C@H]2C(=O)N(C)c2ccc(N3CCCCC3=O)cc2)cc1OC | 246 µM | –
10 | Cc1c(C(=O)N2Cc3ccccc3C[C@H]2C(=O)Nc2ccc(N3CCOCC3=O)cc2)sc2ccc(Cl)cc12 | 5.4 µM | 2PT (Plasma [1]): 2160 µM
11 | CCN(C(=O)[C@@H]1Cc2ccccc2CN1C(=O)Cc1ccc(Cl)cc1)c1ccc(N2CCOCC2=O)cc1 | 1.6 µM | –
12 | CC(=O)N1CCN(c2ccc(NC(=O)[C@@H]3Cc4ccccc4CN3C(=O)OCc3ccccc3)cc2)CC1 | > 500 µM | –
13 | COc1cc2c(cc1OC)CN(C(=O)Cc1ccc(Cl)cc1)[C@H](C(=O)N(C)c1ccc(N3CCCCC3=O)cc1)C2 | 7.8 µM | –
14 | CN(C(=O)[C@@H]1Cc2ccccc2CN1S(=O)(=O)Cc1ccc(Cl)cc1)c1ccc(N2CCCCC2=O)cc1 | 151 µM | –
15 | O=C(Nc1ccc(N2CCCCC2=O)cc1)[C@@H]1Cc2ccccc2CN1C(=O)c1ccc(C(F)(F)F)cc1 | 13.3 µM | –
16 | CN(C(=O)[C@@H]1Cc2ccccc2CN1C(=O)OCc1ccccc1)c1ccc(N2CCCCC2=O)cc1 | 16.4 µM | –
17 | CN(C(=O)[C@H]1Cc2ccccc2CN1C(=O)Cc1ccc(C(F)(F)F)cc1)c1ccc(N2CCCCC2=O)cc1 | 311 µM | –
18 | COc1ccc(CCC(=O)N2Cc3ccccc3C[C@H]2C(=O)N(C)c2ccc(N3CCOCC3=O)cc2)c(OC)c1 | > 500 µM | –
19 | CN(C(=O)[C@H]1CCCCN1C(=O)c1ccc(Cl)s1)c1ccc(N2CCCCC2=O)cc1 | 99 µM | –
20 | CN(C(=O)[C@H](Cc1ccccc1)NC(=O)Cc1ccc(Cl)cc1)c1ccc(N2CCCCC2=O)cc1 | 54 µM | –
21 | O=C(Nc1ccc(Cl)cc1)[C@@H]1Cc2ccccc2CN1C(=O)OCc1ccccc1 | > 500 µM | –
22 | O=C(Nc1ccc(N2CCOCC2=O)cc1)[C@H]1CCCCN1C(=O)Cc1ccc(Cl)cc1 | 23 µM | –

Now from value to molecule, other results behind:

Row | IC50 (Coagulation factor X) | Structure (SMILES) | further results
23 | 10 µM | O=C(Nc1ccc(N2CCOCC2=O)cc1)[C@@H]1[C@@H]2CC[C@H](C2)N1C(=O)Cc1ccc(Cl)cc1 | 2PT (Plasma [1]): 2347 µM
24 | 56 µM | CN(C(=O)[C@@H]1Cc2ccccc2CN1C(=O)c1ccc(Cl)s1)c1ccc(N2CCCCC2=O)cc1 | –
25 | 12.8 µM | CN(C(=O)[C@@H]1Cc2ccccc2CN1C(=O)OCc1ccccc1)c1ccc(N2CCOCC2=O)cc1 | –
26 | 19 µM | COc1ccc(C(=O)N2Cc3ccccc3C[C@H]2C(=O)N(C)c2ccc(N3CCCCC3=O)cc2)cc1 | –
27 | 14 µM | Cc1ccc(CC(=O)N2Cc3ccccc3C[C@H]2C(=O)N(C)c2ccc(N3CCCCC3=O)cc2)cc1 | –
28 | 2.9 µM | O=C(Nc1ccc(N2CCOCC2=O)cc1)[C@@H]1Cc2ccccc2CN1C(=O)c1ccc(CCl)cc1 | 2aPTT (Plasma [2]): 614 µM; 2PT (Plasma [1]): 645 µM
29 | 36 µM | CN(C(=O)[C@@H]1Cc2ccccc2CN1C(=O)c1ccc(Cl)s1)c1ccc(N2CCOCC2=O)cc1 | –
30 | 19 µM | CCN(C(=O)[C@@H]1Cc2ccccc2CN1C(=O)OCc1ccccc1)c1ccc(N2CCOCC2=O)cc1 | –
31 | 85 µM | CN(C(=O)[C@@H]1Cc2ccccc2CN1C(=O)Cc1ccc([N+](=O)[O-])cc1)c1ccc(N2CCCCC2=O)cc1 | –
32 | 6 µM | O=C(Nc1ccc(N2CCOCC2=O)cc1)[C@@H]1Cc2ccccc2CN1C(=O)OCc1ccccc1 | 2PT (Plasma [1]): 1387 µM
33 | 9.9 µM | O=C(Nc1ccc(N2CCCCC2=O)cc1)[C@@H]1Cc2ccccc2CN1C(=O)OCc1ccccc1 | –
34 | 0.27 µM | O=C(Nc1ccc(N2CCOCC2=O)cc1)[C@H]1Cc2ccccc2CN1C(=O)Cc1ccc(Cl)cc1 | IC50 (Prothrombin): > 500 µM; Ratio IC50 (Homo sapiens [3]): > 1850; IC50 (Chymotrypsinogen A): 75.3 µM; Ratio IC50 (Homo sapiens [4]): > 3700; IC50 (Coagulation factor XI): > 500 µM; IC50 (Coagulation factor IX): > 1 mM; Ratio IC50 (Homo sapiens [5]): > 1850; Ratio IC50 (Homo sapiens [6]): > 3700; 2aPTT (Plasma [2]): 20.2 µM; Ratio IC50 [7]: > 370; IC50 (Coagulation factor VII): > 1 mM; IC50 [8]: > 100 µM; Ratio IC50 [9]: 279; 2PT (Plasma [1]): 17.1 µM; IC50 (Coagulation factor XII): > 500 µM; Ratio IC50 (Homo sapiens [10]): > 1850
35 | 9 µM | O=C(Nc1ccc(N2CCOCC2=O)cc1)[C@@H]1CC=CCN1C(=O)Cc1ccc(Cl)cc1 | 2aPTT (Plasma [2]): 810 µM; 2PT (Plasma [1]): 952 µM
36 | 358 µM | CN(C(=O)[C@@H]1CCCCN1C(=O)c1ccc(Cl)s1)c1ccc(N2CCCCC2=O)cc1 | –
37 | 190 µM | COc1ccc(CCC(=O)N2Cc3ccccc3C[C@H]2C(=O)N(C)c2ccc(N3CCOCC3=O)cc2)cc1 | –
38 | 1.3 µM | CN(C(=O)[C@@H]1Cc2ccccc2CN1C(=O)Cc1ccc(Cl)cc1)c1ccc(N2CCCCC2=O)cc1 | 2aPTT (Plasma [2]): 80 µM; 2PT (Plasma [1]): 71 µM
39 | 69 µM | CN(C(=O)[C@@H]1CCCN(C(=O)c2ccc(Cl)s2)C1)c1ccc(N2CCCCC2=O)cc1 | –
40 | 1.3 µM | CN(C(=O)[C@@H]1Cc2ccccc2CN1C(=O)Cc1ccc(Cl)cc1Cl)c1ccc(N2CCCCC2=O)cc1 | 2aPTT (Plasma [2]): 260 µM; 2PT (Plasma [1]): 219 µM
41 | > 500 µM | CN(C(=O)[C@@H]1Cc2ccccc2CN1C(=O)c1cc(-c2ccc(Br)cc2)cs1)c1ccc(N2CCOCC2=O)cc1 | –
42 | 42 µM | CN(C(=O)[C@@H]1Cc2ccccc2CN1C(=O)c1cccs1)c1ccc(N2CCCCC2=O)cc1 | –
43 | 335 µM | CN(C(=O)[C@@H]1Cc2ccccc2CN1C(=O)Cc1ccc(C(F)(F)F)cc1)c1ccc(N2CCCCC2=O)cc1 | –
44 | 197 µM | CN(C(=O)[C@@H]1Cc2ccccc2CN1C(=O)c1ccc(Cl)cc1)c1ccc(N2CCCCC2=O)cc1 | –
45 | 1.1 µM | CN(C(=O)[C@@H]1Cc2ccccc2CN1C(=O)Cc1ccc(Cl)cc1)c1ccc(N2CCOCC2=O)cc1 | –
46 | 0.9 µM | CN(C(=O)[C@H]1Cc2ccccc2CN1C(=O)Cc1ccc(Cl)cc1)c1ccc(N2CCCCC2=O)cc1 | –
47 | 18 µM | CN(C(=O)[C@@H]1Cc2ccccc2CN1C(=O)Cc1ccc(Cl)c(Cl)c1)c1ccc(N2CCCCC2=O)cc1 | –
48 | 209 µM | Cc1ccc(C(=O)N2Cc3ccccc3C[C@H]2C(=O)N(C)c2ccc(N3CCCCC3=O)cc2)cc1 | –
